Sampled rows, rich in hits. Any-hit rate of the full collection: about 2.6%.
Vif inh = inhibitors of HIV Vif; AID 602346; inhibition, % at 7.49 µM; HEK293T cells, Vif self-association by quenched fluorescence, imaging, 24 h; actives 0.35% (n = 340,000); in the data active = inhibition above about 50%, passing the limit was not always enough; inconclusive = no clear call, values can overlap the other calls; inactive = below about 31%
S100A4 MyoIIA = inhibitors of human S100A4 binding to myosin IIA peptide; P26447; S100A4/TAMRA-MyoIIA peptide fluorescence polarization; inhibition, % at 10.7 µM; actives 0.14% (n = 360,000); AID 652163;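 active = mean inhibition of at least 70% across replicates, with every replicate also reaching that level; inconclusive = mean inhibition reaches 70% but some replicates fall short; inactive = mean inhibition below 70%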
Target sequence (P26447 whole entry, looked up): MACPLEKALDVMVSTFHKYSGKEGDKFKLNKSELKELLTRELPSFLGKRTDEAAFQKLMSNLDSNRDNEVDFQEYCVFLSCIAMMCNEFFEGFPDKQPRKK
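Compound dosing: one dose per compound; test system: human S100A4 monomer with TAMRA-labelled myosin IIA peptide; probe or stimulus: TAMRA-labelled myosin IIA heavy-chain peptide probe, 5 nM; medium: HEPES buffer with Ca2+, pH 7.2; schedule: 5 min incubation before reading; benchmarks: neutral control DMSO, positive control TFP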
Env fusion inh = HIV envelope-mediated fusion inhibition | AID 651610 | HeLa-JRFL Env/CEM21 cell fusion, luciferase | actives 1.1% (n = 360,000) | inhibition, % at 12.3 µM;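 active = mean replicate inhibition score of at least 50 and every replicate individually at or above 50; inconclusive = only one of the two criteria met; inactive = mean below 50 and not all replicates reaching 50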;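 note: 0% = plate neutral controls and 100% = maraviroc near 300 nM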
Ecoli rRNA inh = selective bacterial rRNA inhibition in E. coli. actives 1.6% (n = 350,000). E. coli WT GFP vs humanized-ribosome RFP mutants, fluorescence, 24 h; active compounds read low; DMSO median 0, no signal -100. GFP signal change (wild-type ribosome), % (test concentration not listed);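 active = significant combined selectivity score with lowered wild-type GFP, culture density cut under 30%, mutant RFP and density less affected; inactive = any of these conditions unmet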
miR122 inh = blocks miR-122 activity in Huh7 sensor cells; Huh7 miR-122 Renilla luciferase sensor, 48 h; neutral wells = 0, positive control = 100; activation (reporter increase), % at 12.5 µM; actives 0.3% (n = 340,000); AID 602342;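 active = mean replicate activation score at least 90 and every replicate individually at or above 90; inconclusive = only one of the two criteria met; inactive = neither criterion met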;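 note: higher luciferase means less miR-122 activity so hits act as miR-122 inhibitors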
FN deposition inh = fibronectin deposition inhibition; AH1F fibroblasts, Alexa488-fibronectin deposition fluorescence, overnight; inhibition, % at 12.6 µM; actives 0.086% (n = 350,000); AID 743247;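 active = mean inhibition across replicates of 30% or more, regardless of how many single replicates reach that level; inconclusive = mean under 30% yet at least half of replicates reach 30%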;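 note: positive control wells lacked labelled fibronectin entirely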
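test system = AH1F fibroblasts assembling fluorescent fibronectin matrix | quantity = 10000 AH1F cells per well | buffer or medium = DMEM plus 2% serum, read in PBS | doses = single dose, pinned | incubation = 1 h cell attachment, overnight exposure to compound and label | detection = fluorescence at 485 nm excitation, 525 nm emission | read-out basis = inhibition from reduced deposited-fibronectin fluorescence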
* marks the source's active call; other numbers are inactive results; ? = inconclusive; . = no result given; ! = a repeat was not active; [ ] = remark or other dose.

SMILES	Vif inh	S100A4 MyoIIA	Env fusion inh	Ecoli rRNA inh	miR122 inh	FN deposition inh
COc1ccc(C2=Nc3ccccc3NC(=O)C2N(C(=O)c2ccnc3ccccc23)c2ccccc2)cc1 (stereo unspecified)	.	-2	-172	-21*	-13	-5
C=CCc1cccc(/C=N/NC(=O)C(C)Nc2ccc(C)cc2)c1O (stereo unspecified)	11	-1	0	-32*	-7	18
Cc1ccccc1NC(=S)N(Cc1cccs1)C1CCCCC1	7	-1	17	-9	4	11
COc1ccc(COC[C@]23NC(=O)N[C@H](c4ccccc4O2)[C@H]3CO)cc1	.	16	-5[16.7 µM]	.	.	.
CCC(=O)Nc1ccc2c(c1)C(=O)N(C)C[C@H](OC)[C@@H](C)CN(Cc1ccccc1)[C@H](C)CO2	.	-44	16[16.7 µM]	-5	5[16.7 µM]	-4
CCOc1ccccc1-c1nc(-c2ccc(C)nc2OC)no1	-4	.	-230	.	130*	7
CCOc1ccccc1OCCCC(=O)N1CCN(S(=O)(=O)c2cc(F)ccc2F)CC1	13	-6	8	-20*	4	-7
Cc1ccc(C(=O)C(C)N(C(=O)c2ccc(Cl)cc2Cl)N2C(=O)CCCC2=O)cc1 (stereo unspecified)	-4	1	-9	5	.	7
COc1ccccc1CNC(=O)CSc1ccc(-c2cccs2)nn1	-2	-3	5	-25*	.	.
COc1ccc(CC(C#N)(CO)c2nc3ccccc3[nH]2)cc1 (stereo unspecified)	-11	.	.	.	.	1
CC1S/C(=N/N=C/c2ccco2)N(Cc2ccc(F)cc2)C1=O (stereo unspecified)	-2	4	-1	-10	.	-7
CN(C)CCCNC(=O)C[C@@H]1CC[C@@H](NC(=O)c2ccccc2F)[C@H](CO)O1	.	12	3[16.7 µM]	3	.	-1
Cc1ccc(S(=O)(=O)Nc2ccc3c(c2)CC(=O)N([C@H](C)CO)C[C@H](C)[C@H](CN(C)S(=O)(=O)c2ccc(C)cc2)O3)cc1	.	5	90*[16.7 µM]	-1	5[16.7 µM]	.
C[C@H]1CN([C@@H](C)CO)C(=O)c2cc(-c3ccccc3F)cnc2O[C@@H]1CN(C)C(=O)c1cnccn1	.	8	.	4	17[16.7 µM]	-5
O=C(O)/C=C/C(=O)Nc1ccc(Cl)cc1C(=O)c1ccccc1	0	-4	11	-23*	-6	3
Cc1noc(C)c1NC(=O)N(C)C[C@@H]1OCCCC[C@H](C)Oc2ccc(NS(C)(=O)=O)cc2C(=O)N([C@@H](C)CO)C[C@@H]1C	.	.	-13[16.7 µM]	3	8[16.7 µM]	.
CC(Sc1nc(N)cc(=O)[nH]1)C(=O)Nc1sc2c(c1C#N)CCCC2 (stereo unspecified)	-20	1	31	-33	.	-8
C[C@H](CO)N1C[C@H](C)[C@@H](CN(C)CC2CC2)OCc2ccccc2-c2c(n(C)c3ccccc23)C1=O	.	.	.	5	.	6
COC(=O)c1cccc(NC(=O)c2cc3ccccc3o2)c1	-3	-5	-148	-29	-1	-2
O=C(COC(=O)c1c(F)cccc1F)Nc1ccccc1OC(F)F	51*	-1	30	0	-5	0
COc1ccc(NS(=O)(=O)c2cccc(Cl)c2)cc1S(=O)(=O)N1CCCCC1	-1	3	.	20	438*	1
CC(C)OCCCn1c(=S)[nH]c2ccc(N3CCOCC3)cc2c1=O	-6	.	72*	.	-7	.
CN1/C(=C/c2cccc[n+]2C)Sc2ccccc21	118*	-7	9	25	.	-12
O=C(O)C[C@H]1C=C[C@H](NC(=O)CCN2CCCCC2)[C@@H](CO)O1	.	1	.	-1	.	-1
COC(=O)C1C2CCC(C2)C1C(=O)OCC(=O)c1ccccc1 (stereo unspecified)	6	.	-43	.	.	13
SMILES	Vif inh	S100A4 MyoIIA	Env fusion inh	Ecoli rRNA inh	miR122 inh	FN deposition inh
CC(=O)N1CC2(C1)[C@@H](c1ccccc1)[C@@H](CO)N2Cc1cccc(Cl)c1	.	-2	.	-7	.	.
COc1ccc(NC(=O)Nc2ccc3c(c2)CC(=O)N([C@H](C)CO)C[C@H](C)[C@@H](CN(C)S(=O)(=O)c2cccs2)O3)cc1	.	-10	4[16.7 µM]	4	-6[16.7 µM]	-2
Cc1cc(/C=C2\C(=N)N3N=CSC3=NC2=O)c(C)n1Cc1ccccc1	14	-6	-32	-33*	.	-3
C[C@H]1CN(C)C(=O)Cc2cc(N)ccc2O[C@H]1CN(C)C(=O)OC(C)(C)C	.	.	.	4	.	-1
N#Cc1c(C(F)(F)F)cc(-c2ccco2)nc1SCc1ccccn1	-4	.	.	.	3	.
Oc1ccccc1C(Nc1nccs1)c1ccc2cccnc2c1O (stereo unspecified)	-3	-3	60*	-2	33	15
Nc1nonc1N/N=C/c1c(O)ccc2ccccc12	-1	-1	-3	-44	-7	-6
COc1cc2cc(C(=O)NCCc3c[nH]c4ccccc34)c(N)nc2cc1OC	.	-12	25	-31*	.	15
COc1ccc(NC(=O)Nc2ccc3c(c2)C(=O)N([C@H](C)CO)C[C@@H](C)[C@@H](CN(C)Cc2ccc4c(c2)OCO4)OCCCC[C@H](C)O3)cc1	.	5	13[16.7 µM]	-34*!	-16[16.7 µM]	-1
C[C@H]1CN([C@@H](C)CO)C(=O)c2ccccc2-c2ccccc2CO[C@@H]1CN(C)C(=O)Nc1cccc(C(F)(F)F)c1	.	17	59*[16.7 µM]	0	.	1
C[C@@H]1CN([C@H](C)CO)C(=O)c2cc(NC(=O)Cc3cn(C)c4ccccc34)ccc2O[C@H]1CN(C)C(=O)Nc1ccc(C(F)(F)F)cc1	.	-4	-7[16.7 µM]	-1	6[16.7 µM]	10
Cc1cc(C)cc(NS(=O)(=O)c2ccc3c(c2)C(C)(C)C(=O)N3C)c1	-6	22	7	-10	107*	16
COCCn1c(C)cc(C(=O)CSc2nnc(C)s2)c1C	-3	.	63*	.	-8	2
CC1CN(C(=O)c2cc(S(=O)(=O)N(C)c3ccc(F)cc3)ccc2Cl)CC(C)O1 (stereo unspecified)	-5	-2	61*	7	-7	.
O=[N+]([O-])c1ccccc1-c1ccc(CN2CCN(c3ccccc3)CC2)o1	-3	-3	14	-36*	.	-3
CN1CCS/C1=C/C=C1/SC(=S)N(Cc2ccccc2)C1=O	52*	-3	-7	-36	.	-12
CN(Cc1c(C(=O)N/N=C/c2c(F)cccc2Cl)nnn1-c1nonc1N)c1ccccc1	16	-10	8	-22*	1	-5
CCc1cccc(NC(=O)C2CCN(S(=O)(=O)c3ccc4c(c3)CC(C)N4C(C)=O)CC2)c1 (stereo unspecified)	-26	-3	68*	-11	-4	6
C[C@H](CO)N1C[C@H](C)[C@@H](CN(C)Cc2ccc(C(=O)Nc3ccccc3N)cc2)Oc2ccc(NS(=O)(=O)c3ccc(F)cc3)cc2CC1=O	.	-11	10[16.7 µM]	-4	7[16.7 µM]	.

Source: PubChem BioAssay
